These results are taken from ChEMBL document CHEMBL1132203, “Synthesis and biological properties of novel pyridinioalkanoyl thiolesters (PATE) as anti-HIV-1 agents that target the viral nucleocapsid protein zinc fingers” (J Med Chem, 1999).

pEC50, pIC50: −log10 of the molar value.

As usually defined, the pEC50 is the EC50 on a negative log10 scale, so that one unit is a factor of ten. Lower therefore signals a large EC50. For orientation: pIC50 means the IC50 on a negative log10 scale, so that one unit is a factor of ten. Higher therefore signals a small IC50.

Test [1] deals with Human immunodeficiency virus 1. The test is described as follows: Effective antiviral concentration against HIV-1 infected CEM-SS cells. In kind it is functional, organism-based. The following applies: Human immunodeficiency virus 1, CEM-SS. The method, boiled down:
(§1)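 CEM-SS cells infected with HIV-1 RF at MOI 0.01, scored by XTT dye-reduction cytoprotection. EC50 is the concentration giving 50% protection of infected cells. IC50 is the concentration causing 50% cytotoxicity (growth inhibition). High test concentration 316 μM.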

Test [2] has as its system Human immunodeficiency virus 1. The test is described as follows: Antiviral activity against HIV-1 infected CEM-SS cells was determined in XTT cytoprotection assay. Type of test: functional, organism-based. The following applies: Human immunodeficiency virus 1, CEM-SS. In short, it runs like this: as §1
For test [3], the target named is Human immunodeficiency virus type 1 reverse transcriptase (Human immunodeficiency virus 1, UniProt Q72547). The test is described as follows: 50% Inhibitory activity against reverse transcriptase; No inhibition at a highest dose of 100 uM. In short, it runs like this:
(§2)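 Top test level 100 μM; IC50 is the concentration inhibiting 50% of the indicated activity, with reference inhibitors run as positive controls. Integrase uses recombinant HIV-1 integrase, scored on 3'-processing and strand transfer. Protease uses recombinant HIV-1 protease cleaving the peptide Ala-Ser-Glu-Asn-Try-Pro-Ile-Val-amide, read by HPLC. Reverse transcriptase uses recombinant HIV-1 RT on rAdT and rCdG template/primers.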

Test [4] addresses Human immunodeficiency virus type 1 integrase (Human immunodeficiency virus 1, UniProt Q7ZJM1). The test is described as follows: 50% Inhibitory activity against Integrase; No inhibition at a highest dose of 100 uM. The method, boiled down:
as §2

Test [5] has as its system Human immunodeficiency virus 1. The test is described as follows: Nucleocapsid p7 protein (NCp7) zinc finger domain reactivity was measured by Trp37 fluorescence assay expressed as the average decrease in relative fluorescence units over 30 min. In kind it is functional. In short, it runs like this:
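Recombinant HIV-1 NCp7 (pET3A construct expressed in E. coli BL21); intrinsic fluorescence of Trp37 in the C-terminal zinc finger monitored over 30 min after compound addition. Value is the mean fall in relative fluorescence units per minute across 30 min, taken as a readout of Zn ejection. Dithiane or DIBA-1 served as reference. Where glutathione pretreatment was used, 2 mM compound was held 2 h at 37 °C with 2–8 M excess reduced glutathione, then diluted 40-fold to 50 μM final compound.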

In test [6] the target is Human immunodeficiency virus type 1 protease (Human immunodeficiency virus 1, UniProt Q72874). The test is described as follows: 50% Inhibitory activity against protease; No inhibition at a highest dose of 100 uM. In short, it runs like this: as §2
The nature of test [7]: 50% Inhibitory activity against attachment; No inhibition at a highest dose of 100 uM.
A short description of test [8]: 50% Inhibitory activity against fusion; No inhibition at a highest dose of 100 uM.

Sequence of Human immunodeficiency virus type 1 integrase (Q7ZJM1 whole entry): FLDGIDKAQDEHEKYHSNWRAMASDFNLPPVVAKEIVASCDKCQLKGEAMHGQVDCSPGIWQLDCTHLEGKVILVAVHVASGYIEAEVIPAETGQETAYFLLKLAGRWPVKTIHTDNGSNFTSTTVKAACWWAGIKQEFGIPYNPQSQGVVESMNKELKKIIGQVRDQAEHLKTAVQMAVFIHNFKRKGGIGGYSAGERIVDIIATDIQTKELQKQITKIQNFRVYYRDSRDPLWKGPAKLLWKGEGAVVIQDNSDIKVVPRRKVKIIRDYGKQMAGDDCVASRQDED

As for `CC(=O)NS(=O)(=O)c1ccc(NC(=O)c2ccccc2SC(=O)CCCC[n+]2ccccc2)cc1.[Br-]`, the pEC50 in test [1] was 5.21. In test [2], this molecule gave a negative-log IC50 (pIC50) of less than 3.50. Further, the IC50 entry in test [3], in test [4], in test [6] and in test [7] was “No inhibition” in each case. This molecule yielded a Zinc finger reactivity in test [5] of 3.6 RFU min-1.
Turning to `O=C(CCCC[n+]1ccccc1)Sc1ccccc1C(=O)Nc1ccc(S(=O)(=O)c2ccc(NS(=O)(=O)Cc3ccccc3[N+](=O)[O-])cc2)cc1.[Br-]`, the negative-log EC50 (pEC50) in test [1] is 5.54. Moreover, the negative logarithm of the IC50 (pIC50) in test [2] is less than 3.50. The Activity in test [5] is 0.86 RFU min-1.
`COc1ccc(C(=O)Nc2ccc(S(=O)(=O)c3ccc(NC(=O)c4ccccc4SSc4ccccc4C(=O)Nc4ccc(S(=O)(=O)c5ccc(NC(=O)c6ccc(OC)cc6)cc5)cc4)cc3)cc2)cc1` had a pEC50 in test [1] of 5.42. This molecule had a pIC50 in test [2] of 4.10. Besides, in test [5], the Activity stood at 6.9 RFU min-1.
In the same order, the values of `CC(=O)Nc1ccc(S(=O)(=O)c2ccc(NC(=O)c3ccccc3SSc3ccccc3C(=O)Nc3ccc(S(=O)(=O)c4ccc(NC(C)=O)cc4)cc3)cc2)cc1` are 5.82, 3.80 and 5.9 RFU min-1.
In the same order, the values of `CC(=O)Nc1cccc(S(=O)(=O)c2cccc(NC(=O)c3ccccc3SC(=O)CCCC[n+]3ccccc3)c2)c1.[Br-]` are 5.31, 3.69 and 1.1 RFU min-1.
In the same order, the values of `O=C(Nc1ccc(S(=O)(=O)c2ccc([N+](=O)[O-])cc2)cc1)c1ccccc1SSc1ccccc1C(=O)Nc1ccc(S(=O)(=O)c2ccc([N+](=O)[O-])cc2)cc1` are 4.91, less than 3.50 and 2.9 RFU min-1.
The molecule `NS(=O)(=O)c1ccc(CCNC(=O)c2ccccc2SSc2ccccc2C(=O)NCCc2ccc(S(N)(=O)=O)cc2)cc1` had a negative logarithm of the EC50 (pEC50) in test [1] of 6.39. For the same molecule, the negative logarithm of the IC50 (pIC50) in test [2] is 4.28. Also, the Activity in test [5] is recorded as 2.7 RFU min-1.
Consider `Nc1cccc(S(=O)(=O)c2cccc(NC(=O)c3ccccc3SSc3ccccc3C(=O)Nc3cccc(S(=O)(=O)c4cccc(N)c4)c3)c2)c1`, for which the pEC50 in test [1] is 6.00. The molecule further had a negative logarithm of the IC50 (pIC50) in test [2] of 4.09. Moreover, the Activity in test [5] turned out to be 0.92 RFU min-1.
In the same order, the values of `O=C(CCCCBr)Sc1ccccc1C(=O)Nc1ccc(S(=O)(=O)c2ccc([N+](=O)[O-])cc2)cc1` are 5.80, 4.66 and 1 RFU min-1.
For the molecule `CC(=O)NS(=O)(=O)c1ccc(NC(=O)c2cccc(NC(=O)CCCl)c2)cc1`, the negative logarithm of the EC50 (pEC50) in test [1] is 4.42. In test [2], this molecule had a negative logarithm of the IC50 (pIC50) of 3.99. The molecule further returned an Activity in test [5] of 3.9 RFU min-1.
In the same order, the values of `CC(=O)NS(=O)(=O)c1ccc(NC(=O)c2ccccc2SC(=O)CCC[n+]2ccccc2)cc1.[Br-]` are 5.00, 3.76 and 2.2 RFU min-1.
In the same order, the values of `CC(=O)Nc1cccc(S(=O)(=O)c2cccc(NC(=O)c3ccccc3SSc3ccccc3C(=O)Nc3cccc(S(=O)(=O)c4cccc(NC(C)=O)c4)c3)c2)c1` are 6.21, 4.23 and 2 RFU min-1.
With `CC(=O)Nc1ccc(S(=O)(=O)Nc2ccc(S(=O)(=O)c3ccc(-n4sc5ccccc5c4=O)cc3)cc2)cc1`, the negative-log EC50 (pEC50) in test [1] is 5.02. In addition, the pIC50 in test [2] is 3.73. Moreover, in test [5], the Activity was 7.9 RFU min-1.
In the same order, the values of `NS(=O)(=O)c1ccc(Cn2sc3ccccc3c2=O)cc1` are 4.86, 4.27 and 2.7 RFU min-1.
`O=C(CCCC[n+]1ccccc1)Sc1ccccc1C(=O)Nc1ccc(S(=O)(=O)c2ccc([N+](=O)[O-])cc2)cc1.[Br-]` showed a negative-log EC50 (pEC50) in test [1] of 5.26. This molecule also had a pIC50 in test [2] of less than 3.50. Further, the IC50 result in test [3], in test [4] and in test [7] was “No inhibition” in each case. The molecule further gave a Zinc finger reactivity in test [5] of 4.1 RFU min-1.
`O=C(Nc1ccc(S(=O)(=O)c2ccc(NC(=O)c3ccccc3SSc3ccccc3C(=O)Nc3ccc(S(=O)(=O)c4ccc(NC(=O)c5cc([N+](=O)[O-])cc([N+](=O)[O-])c5)cc4)cc3)cc2)cc1)c1cc([N+](=O)[O-])cc([N+](=O)[O-])c1` showed a negative logarithm of the EC50 (pEC50) in test [1] of 3.62. Also, in test [2], the pIC50 is less than 3.50. Also, the Activity in test [5] came out at 1.6 RFU min-1.
Molecule `O=c1c2ccccc2sn1-c1ccc(S(=O)(=O)c2ccc(NS(=O)(=O)Cc3ccccc3[N+](=O)[O-])cc2)cc1` had a pEC50 in test [1] of 5.49. The negative-log IC50 (pIC50) in test [2] is 4.23. For the same molecule, the Activity in test [5] was 2 RFU min-1.
As to `CC(=O)Nc1ccc(S(=O)(=O)Nc2ccc(S(=O)(=O)c3ccc(NC(=O)c4ccccc4SSc4ccccc4C(=O)Nc4ccc(S(=O)(=O)c5ccc(NS(=O)(=O)c6ccc(NC(C)=O)cc6)cc5)cc4)cc3)cc2)cc1`, in test [1], the pEC50 is 6.00. In test [2], this molecule showed a pIC50 of 4.90. The Activity in test [5] amounted to 5.9 RFU min-1.
In the same order, the values of `NS(=O)(=O)c1ccc(CNC(=O)c2ccccc2SSc2ccccc2C(=O)NCc2ccc(S(N)(=O)=O)cc2)cc1` are 6.48, 4.71 and 3.3 RFU min-1.
In the same order, the values of `CC(=O)Nc1ccc(S(=O)(=O)c2ccc(NC(=O)c3ccccc3SC(=O)CCCC[n+]3ccccc3)cc2)cc1.[Br-]` are 5.34, 3.54 and 1.7 RFU min-1.
In the same order, the values of `CC(=O)NS(=O)(=O)c1ccc(NC(=O)c2ccccc2SC(C)=O)cc1` are 5.55, 4.25 and 4.2 RFU min-1.
Turning to `CC(=O)NS(=O)(=O)c1ccc(NC(=O)c2ccccc2SC(=O)CCCCBr)cc1`, the pEC50 in test [1] is 5.42. Besides, the negative logarithm of the IC50 (pIC50) in test [2] was 3.73. Further, the IC50 entry in test [3], in test [4], in test [6], in test [7] and in test [8] was “No inhibition” in each case. The molecule further returned a Zinc finger reactivity in test [5] of 1.8 RFU min-1.
The molecule `Nc1ccc(S(=O)(=O)c2ccc(NC(=O)c3ccccc3SSc3ccccc3C(=O)Nc3ccc(S(=O)(=O)c4ccc(N)cc4)cc3)cc2)cc1` showed a negative logarithm of the EC50 (pEC50) in test [1] of 5.37. In test [2], the negative-log IC50 (pIC50) is less than 3.50. The molecule further gave an Activity in test [5] of 3.3 RFU min-1.
`NS(=O)(=O)c1ccc(CNC(=O)c2ccccc2SC(=O)CCCC[n+]2ccccc2)cc1.[Br-]`: in test [1], the pEC50 is 5.96. Moreover, in test [2], the negative logarithm of the IC50 (pIC50) is 4.26. Further, the Activity in test [5] was determined as 1.4 RFU min-1.
In the same order, the values of `NS(=O)(=O)c1ccc(CCn2sc3ccccc3c2=O)cc1` are 5.70, 4.34 and 2.7 RFU min-1.
As to `CC(=O)NS(=O)(=O)c1ccc(NC(=O)c2ccccc2SC(=O)c2ccccc2)cc1`, the negative-log EC50 (pEC50) in test [1] was 5.59. For the same molecule, the pIC50 in test [2] is 4.34. For the same molecule, the Activity in test [5] is recorded as 2.2 RFU min-1.
In the same order, the values of `COc1ccc(C(=O)Sc2ccccc2C(=O)Nc2ccc(S(=O)(=O)NC(C)=O)cc2)cc1` are 5.55, 4.36 and 3.5 RFU min-1.
In the same order, the values of `NS(=O)(=O)c1ccc(NC(=O)CNC(=O)c2ccccc2SSc2ccccc2C(=O)NCC(=O)Nc2ccc(S(N)(=O)=O)cc2)cc1` are 5.80, 4.75 and 7.9 RFU min-1.
